Assay results published in ChEMBL document CHEMBL1949527, “Use of copper(I) catalyzed azide alkyne cycloaddition (CuAAC) for the preparation of conjugated pyrrolo[2,3-a]carbazole Pim kinase inhibitors” (Eur J Med Chem, 2012).

Tests used:
[1] = molecular target: T1, Serine/threonine-protein kinase pim-1 (Homo sapiens, UniProt P11309); assay: Inhibition of human recombinant His6-tagged PIM1 expressed in Sf21 cells assessed as residual activity using RSRHSSYPAGT as substrate at 10 uM after 30 mins
How it was run: (§1)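 Residual activity at 10 μM inhibitor, run in duplicate. Assay buffer was 50 mM Tris/HCl pH 7.5, 0.1 mM EGTA, 0.1% 2-mercaptoethanol. Reactions were stopped with orthophosphoric acid and spotted onto P81 filters.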
Target sequence in this assay (P11309 whole entry, looked up): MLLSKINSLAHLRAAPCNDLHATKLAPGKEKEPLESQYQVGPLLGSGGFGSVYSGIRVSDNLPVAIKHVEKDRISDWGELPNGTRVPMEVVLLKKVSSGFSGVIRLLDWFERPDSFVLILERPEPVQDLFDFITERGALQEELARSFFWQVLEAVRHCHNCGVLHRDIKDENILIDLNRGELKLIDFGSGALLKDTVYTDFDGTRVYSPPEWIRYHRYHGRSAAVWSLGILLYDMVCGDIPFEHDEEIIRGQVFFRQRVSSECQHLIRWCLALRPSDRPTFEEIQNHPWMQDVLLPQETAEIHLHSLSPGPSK

[2] = molecular target: T1, Serine/threonine-protein kinase pim-1; assay: Inhibition of human recombinant His6-tagged PIM1 expressed in Sf21 cells using RSRHSSYPAGT as substrate after 30 mins
Target sequence in this assay (P11309 whole entry): as the sequence (P11309 whole entry, looked up) above

[3] = molecular target: T2, Serine/threonine-protein kinase pim-2 (Homo sapiens, UniProt Q9P1W9); assay: Inhibition of human recombinant PIM2 expressed in Escherichia coli assessed as residual activity using RSRHSSYPAGT as substrate at 10 uM after 30 mins; how it was run: as §1
Target sequence in this assay (Q9P1W9 whole entry, looked up): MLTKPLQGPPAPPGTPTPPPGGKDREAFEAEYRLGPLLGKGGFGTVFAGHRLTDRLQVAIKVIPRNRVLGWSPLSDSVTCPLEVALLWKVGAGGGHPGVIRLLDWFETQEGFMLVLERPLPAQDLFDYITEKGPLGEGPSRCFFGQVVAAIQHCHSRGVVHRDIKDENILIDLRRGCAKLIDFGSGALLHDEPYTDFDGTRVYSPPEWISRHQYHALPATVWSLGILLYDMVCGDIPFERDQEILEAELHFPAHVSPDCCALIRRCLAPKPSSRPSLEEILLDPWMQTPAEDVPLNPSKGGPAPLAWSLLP

[4] = molecular target: T3, Serine/threonine-protein kinase pim-3 (Homo sapiens, UniProt Q86V86); assay: Inhibition of human recombinant His6-tagged PIM3 expressed in Sf21 cells assessed as residual activity using RSRHSSYPAGT as substrate at 10 uM after 30 mins; how it was run: as §1
[5] = molecular target: T3, Serine/threonine-protein kinase pim-3; assay: Inhibition of human recombinant His6-tagged PIM3 expressed in Sf21 cells using RSRHSSYPAGT as substrate after 30 mins
[6] = Drug uptake in human PC3 cell cytoplasm at 10 uM after 24 hrs by fluorescence microscopy; type: ADME, cell-based; settings: pc-3, 24 h
How it was run: (§2)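 PC-3 cells in RPMI-1640 with 10% FBS, 2 mM L-glutamine and penicillin/streptomycin were grown overnight on coverslips, then exposed to 10 μM compound in DMSO (vehicle control 0,1% DMSO) for 24 h. Cells were PBS-washed, fixed 15 min in 4% paraformaldehyde and mounted. Fluorescence microscopy used a DAPI filter. Mean intensity was background-corrected and averaged from three regions in two parallel samples.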

[7] = Drug uptake in human PC3 cell nucleus at 10 uM after 24 hrs by fluorescence microscopy; type: ADME, cell-based; settings: pc-3, 24 h; how it was run: as §2
[8] = molecular target: T2, Serine/threonine-protein kinase pim-2; assay: Inhibition of human recombinant PIM2 expressed in Escherichia coli using RSRHSSYPAGT as substrate after 30 mins
Target sequence in this assay (Q9P1W9 whole entry): as the sequence (Q9P1W9 whole entry, looked up) above

PC-3 = assay: Cellular uptake in human PC3 cells at 10 uM after 24 hrs by fluorescence microscopy; type: ADME, cell-based; settings: pc-3, 24 h; how it was run: as §2

Activity [1] [%]	IC50 [2] [nM]	Activity [3] [%]	Activity [4] [%]	IC50 [5] [nM]	Drug uptake [6]	Drug uptake [7]	IC50 [8] [nM]	Drug uptake (PC-3)	SMILES
8	315	36	23	235					O=Cc1c[nH]c2c1ccc1c3ccccc3n(CCCCn3cc(CO)nn3)c12
17		66	38		Active	Not Active			CN(C)c1cccc2c(S(=O)(=O)NCc3cn(CCCCn4c5ccccc5c5ccc6c(C=O)c[nH]c6c54)nn3)cccc12
9	105	22	14	108					[N-]=[N+]=NCCCCn1c2ccccc2c2ccc3c(C=O)c[nH]c3c21
9	327	65	28	490					C[N+](C)(CCO)Cc1cn(CCCCn2c3ccccc3c3ccc4c(C=O)c[nH]c4c32)nn1
7	8	6	1	13			350		O=Cc1cn2c3c1ccc1c4ccccc4n(c13)CCCC2
								Not Active	O=Cc1c[nH]c2c1ccc1c3ccccc3[nH]c12
